Laboratory results: ChEMBL document CHEMBL1123436, “Comparative toxicities and analgesic activities of three monomethylated analogues of acetaminophen” (J Med Chem, 1986)
“And” between values parts separate entries of the source, which are not always exact repeats. Equal entries are not always repeated.

Tests used:
Mus musculus [1] = assay: Hepatotoxicity in Swiss-Webster Mice Caused by compound at 500 mg/kg (i.p.) dose; 9/10; type: functional; conditions: route intraperitoneal
Method in brief: (§1)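 Male Swiss-Webster mice (20 g), groups of 10, were given a single ip dose of drug in saline with no pretreatment. Survivors were decapitated at 24 h and counted. Plasma ALT was measured, and liver sections (formalin-fixed, paraffin, H&E) were scored for necrosis severity in survivors. Values are means ± SE.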

Mus musculus [2] = assay: Time course of Distribution of Radioactivity in Mice kidney after 3 mmol/kg dose of the Compound after 3 h; type: ADME, organism-based; conditions: in vivo
Method in brief: (§2)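 Groups of 12 mice given [acetyl-14C]-labelled drug ip, 3 mmol/kg (0.45 mCi/mmol), housed individually with urine/feces separation. Four killed at each of 1, 3 and 24 h by exsanguination. Tissues (~100 mg) digested in Soluene 350; blood digested and peroxide-bleached; feces freeze-dried, rehydrated, digested and bleached. Scintillation counting; nmol equiv/mg tissue or per mL blood/urine, means ± SE (N = 4).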

Mus musculus [3] = assay: Urinary Metabolic (Acetaminophen) profile in the mouse 24 h after dose of 3 mmol/kg of the compound; type: ADME, organism-based, Urine; conditions: in vivo
Mus musculus [4] = species on record: Mus musculus; assay: Analgesic activity determined in mice using the Bradykinin-induced Writhing test; type: organism-based
Method in brief: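 Male CD1 mice (15–20 g), test drug given orally 15 min before bradykinin ip (4 μg in 0.2 mL sterile water), then a second bradykinin injection (0.2 μg/0.1 mL) 15 min later. Writhing was scored over the next 10 min, with control groups of 10 mice. ED50 was derived by log-probit analysis from at least five doses, with 95% limits.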

Mus musculus [5] = assay: (§3) Hepatotoxicity in Swiss-Webster Mice Caused by compound at 500 mg/kg (i.p.) dose; type: functional; conditions: route intraperitoneal; method in brief: as §1
Mus musculus [6] = assay: Time course of Distribution of Radioactivity in Mice Liver after 3 mmol/kg dose of the Compound after 3 h; type: ADME, organism-based; conditions: in vivo; method in brief: as §2
Mus musculus [7] = assay: Time course of Distribution of Radioactivity in Mice Liver after 3 mmol/kg dose of the Compound after 1 h; type: ADME, organism-based; conditions: in vivo; method in brief: as §2
Mus musculus [8] = assay: Time course of Distribution of Radioactivity in Mice lungs/heart after 3 mmol/kg dose of the Compound after 1 h; type: ADME, organism-based, Lung; conditions: in vivo; method in brief: as §2
Mus musculus [9] = assay: Time course of Distribution of Radioactivity in Mice intestine after 3 mmol/kg dose of the Compound after 1 h; type: ADME, organism-based; conditions: in vivo; method in brief: as §2
Mus musculus [10] = assay: Time course of Distribution of Radioactivity in Mice spleen after 3 mmol/kg dose of the Compound after 24 h; type: ADME, organism-based; conditions: in vivo; method in brief: as §2
Mus musculus [11] = assay: Time course of Distribution of Radioactivity in Mice kidney after 3 mmol/kg dose of the Compound after 24 h; type: ADME, organism-based; conditions: in vivo; method in brief: as §2
Mus musculus [12] = assay: Time course of Distribution of Radioactivity in Mice brain after 3 mmol/kg dose of the Compound after 3 h; type: ADME, organism-based; conditions: in vivo; method in brief: as §2
Mus musculus [13] = assay: Time course of Distribution of Radioactivity in Mice kidney after 3 mmol/kg dose of the Compound after 1 h; type: ADME, organism-based; conditions: in vivo; method in brief: as §2
Mus musculus [14] = assay: Time course of Distribution of Radioactivity in Mice feces after 3 mmol/kg dose of the Compound after 1 hr; type: ADME, organism-based; conditions: in vivo; method in brief: as §2
Mus musculus [15] = assay: Time course of Distribution of Radioactivity in Mice Liver after 3 mmol/kg dose of the Compound after 24 h; type: ADME, organism-based; conditions: in vivo; method in brief: as §2
Mus musculus [16] = assay: Time course of Distribution of Radioactivity in Mice lungs/heart after 3 mmol/kg dose of the Compound after 24 h; type: ADME, organism-based, Lung; conditions: in vivo; method in brief: as §2
Mus musculus [17] = assay: Hepatotoxicity in Swiss-Webster Mice Caused by compound at 1000 mg/kg (i.p.) dose; 5/10; conditions: route intraperitoneal
Mus musculus [18] = assay: Time course of Distribution of Radioactivity in Mice intestine after 3 mmol/kg dose of the Compound after 3 h; type: ADME, organism-based; conditions: in vivo; method in brief: as §2
Mus musculus [19] = assay: Urinary Metabolic (3-hydroxy-N-methylacetaminophen) profile in the mouse 24 hr after dose of 3 mmol/kg of the compound; type: ADME, organism-based, Urine; conditions: in vivo
Mus musculus [20] = assay: Time course of Distribution of Radioactivity in Mice intestine after 3 mmol/kg dose of the Compound after 24 h; type: ADME, organism-based; conditions: in vivo; method in brief: as §2
Mus musculus [21] = assay: Time course of Distribution of Radioactivity in Mice blood after 3 mmol/kg dose of the Compound after 1 h; type: ADME, organism-based; conditions: in vivo; method in brief: as §2
Mus musculus [22] = assay: Time course of Distribution of Radioactivity in Mice lungs/heart after 3 mmol/kg dose of the Compound after 3 h; type: ADME, organism-based, Lung; conditions: in vivo; method in brief: as §2
Mus musculus [23] = assay: Time course of Distribution of Radioactivity in Mice Urine after 3 mmol/kg dose of the Compound after 24 h; type: ADME, organism-based; conditions: in vivo; method in brief: as §2
Mus musculus [24] = assay: Time course of Distribution of Radioactivity in Mice spleen after 3 mmol/kg dose of the Compound after 1 h; type: ADME, organism-based; conditions: in vivo; method in brief: as §2
Mus musculus [25] = assay: Time course of Distribution of Radioactivity in Mice feces after 3 mmol/kg dose of the Compound after 3 h; type: ADME, organism-based; conditions: in vivo; method in brief: as §2
Mus musculus [26] = assay: Time course of Distribution of Radioactivity in Mice blood after 3 mmol/kg dose of the Compound after 24 h; type: ADME, organism-based; conditions: in vivo; method in brief: as §2
Mus musculus [27] = assay: Time course of Distribution of Radioactivity in Mice spleen after 3 mmol/kg dose of the Compound after 3 h; type: ADME, organism-based; conditions: in vivo; method in brief: as §2
Mus musculus [28] = assay: Time course of Distribution of Radioactivity in Mice Urine after 3 mmol/kg dose of the Compound after 1 h; type: ADME, organism-based; conditions: in vivo; method in brief: as §2
Mus musculus [29] = assay: Time course of Distribution of Radioactivity in Mice stomach after 3 mmol/kg dose of the Compound after 1 h; type: ADME, organism-based; conditions: in vivo; method in brief: as §2
Mus musculus [30] = assay: Time course of Distribution of Radioactivity in Mice stomach after 3 mmol/kg dose of the Compound after 3 h; type: ADME, organism-based; conditions: in vivo; method in brief: as §2
Mus musculus [31] = assay: Urinary Metabolic (N-methylacetaminophen) profile in the mouse 24 hr after dose of 3 mmol/kg of the compound; type: ADME, organism-based, Urine; conditions: in vivo
Mus musculus [32] = assay: Time course of Distribution of Radioactivity in Mice Urine after 3 mmol/kg dose of the Compound after 3 h; type: ADME, organism-based; conditions: in vivo; method in brief: as §2
Mus musculus [33] = assay: Time course of Distribution of Radioactivity in Mice stomach after 3 mmol/kg dose of the Compound after 24 h; type: ADME, organism-based; conditions: in vivo; method in brief: as §2
Mus musculus [34] = assay: Time course of Distribution of Radioactivity in Mice brain after 3 mmol/kg dose of the Compound after 24 h; type: ADME, organism-based; conditions: in vivo; method in brief: as §2
Mus musculus [35] = assay: Time course of Distribution of Radioactivity in Mice brain after 3 mmol/kg dose of the Compound after 1 h; type: ADME, organism-based; conditions: in vivo; method in brief: as §2
Mus musculus [36] = assay: Time course of Distribution of Radioactivity in Mice blood after 3 mmol/kg dose of the Compound after 3 h; type: ADME, organism-based; conditions: in vivo; method in brief: as §2
Mus musculus [37] = assay: Urinary Metabolic (3-methoxy-N-methylacetaminophen) profile in the mouse 24 hr after dose of 3 mmol/kg of the compound; type: ADME, organism-based, Urine; conditions: in vivo
Mus musculus [38] = assay: Time course of Distribution of Radioactivity in Mice feces after 3 mmol/kg dose of the Compound after 24 h; type: ADME, organism-based; conditions: in vivo; method in brief: as §2
Mus musculus [39] = assay: as §3; type: functional, organism-based; design: dose 500 mg/kg
Method in brief: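 Male Swiss-Webster mice (20 g), groups of 10, dosed ip in saline; some groups pretreated with phenobarbital (80 mg/kg ip at 72, 60, 48, 24 h), cobaltous chloride (30 mg/kg ip at 48, 36, 24, 12 h) or neat piperonyl butoxide (1360 mg/kg ip, 30 min before). Survivors killed at 24 h; plasma ALT measured, liver H&E sections scored for necrosis; means ± SE.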

With `CC(=O)N(C)c1ccc(O)cc1` the “Survivors at 24 h” value (Mus musculus [1]) was 9, the Radioactivity (Mus musculus [2]) was 0.49 nM equiv (mg of tissue)-1 and the Administered dose (Mus musculus [3]) was 1.9%. For the same compound, the ED50 (Mus musculus [4]) was over 200 mg/kg, the “Hepatic necrosis in survivors” value (Mus musculus [5]) was 0 and the Radioactivity (Mus musculus [6]) was 0.6 nM equiv (mg of tissue)-1. For the same compound, the Radioactivity (Mus musculus [7]) was 3.16 nM equiv (mg of tissue)-1, the Radioactivity (Mus musculus [8]) was 1.78 nM equiv (mg of tissue)-1 and the Radioactivity (Mus musculus [9]) was 2.17 nM equiv (mg of tissue)-1. The Radioactivity (Mus musculus [10]) was 0.03 nM equiv (mg of tissue)-1, the Radioactivity (Mus musculus [11]) was 0.05 nM equiv (mg of tissue)-1 and the Radioactivity (Mus musculus [12]) was 0.05 nM equiv (mg of tissue)-1. For the same compound, the Radioactivity (Mus musculus [13]) was 3.73 nM equiv (mg of tissue)-1, the Radioactivity (Mus musculus [14]) was 0.03 nM equiv mg-1 and the Radioactivity (Mus musculus [15]) was 0.05 nM equiv (mg of tissue)-1. For the same compound, the Radioactivity (Mus musculus [16]) was 0.03 nM equiv (mg of tissue)-1, the “Survivors at 24 h” value (Mus musculus [17]) was 5 and the Radioactivity (Mus musculus [18]) was 1.52 nM equiv (mg of tissue)-1. For the same compound, the Administered dose (Mus musculus [19]) was 0.6%, the Radioactivity (Mus musculus [20]) was 0.61 nM equiv (mg of tissue)-1 and the Radioactivity (Mus musculus [21]) was 1855 nM equiv (ml of blood)-1. For the same compound, the Radioactivity (Mus musculus [22]) was 0.13 nM equiv (mg of tissue)-1, the Radioactivity (Mus musculus [23]) was 6978 nM equiv (ml of urine)-1 and the Radioactivity (Mus musculus [24]) was 1.58 nM equiv (mg of tissue)-1. For the same compound, the Radioactivity (Mus musculus [25]) was 3.17 nM equiv mg-1, the Radioactivity (Mus musculus [26]) was 14.6 nM equiv (ml of blood)-1 and the Radioactivity (Mus musculus [27]) was 0.13 nM equiv (mg of tissue)-1. For the same compound, the Radioactivity (Mus musculus [28]) was 7.67 nM equiv (ml of urine)-1, the Radioactivity (Mus musculus [29]) was 0.21 nM equiv (mg of tissue)-1 and the Radioactivity (Mus musculus [30]) was 0.87 nM equiv (mg of tissue)-1. For the same compound, the Administered dose (Mus musculus [31]) was 78.9%, the Radioactivity (Mus musculus [32]) was 3200 nM equiv (ml of urine)-1 and the Radioactivity (Mus musculus [33]) was 0.08 nM equiv (mg of tissue)-1. For the same compound, the Radioactivity (Mus musculus [34]) was 0.01 nM equiv (mg of tissue)-1, the Radioactivity (Mus musculus [35]) was 1.03 nM equiv (mg of tissue)-1 and the Radioactivity (Mus musculus [36]) was 501 nM equiv (ml of blood)-1. The Administered dose (Mus musculus [37]) was 13.7%, the Radioactivity (Mus musculus [38]) was 74.5 nM equiv mg-1 and the Plasma ALT at 24 h (Mus musculus [39]) was 27 mU ml-1 and 32 mU ml-1.
